Like-named read-outs stand apart in the source and are kept apart here. Each block holds one compound with its values, some of them ahead of it.
Columns and labels:
[1] = assay type: in vivo, human; conditions: for AUC(0-inf) / AUC(0-t) / Vd/F / half-life: human, po; for Plasma concentration at 6 h after clopidogrel administration: most subjects, LLOQ 0.25 ng/mL
[2] = cited from earlier work
[3] = test system: ADP-induced platelet aggregation; test: ADP-induced whole-blood platelet aggregation, Multiplate impedance aggregometer; assay type: in vivo, human
How it was run: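 Caucasian patients from central Poland undergoing coronary or peripheral interventions received the test drug orally, fasting, 75 mg daily for 7 days beforehand. Blood was drawn 2–3 h post-dose into hirudin tubes, diluted 1:1 with 0.9 % NaCl, and stirred 3 min at 37 °C. ADP was added at 6.4 μmol/L, and impedance was recorded for 6 min. Aggregation was expressed as AUC (AU·min).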

[4] = cited from earlier work; remark: listed apart in the source
[5] = patients, oral clopidogrel 75 mg for 7 days, plasma
[6] = patients, oral clopidogrel 75 mg, plasma
[7] = patients, single oral clopidogrel 300 mg loading dose, plasma
[8] = patients, single oral clopidogrel 300 mg, plasma
[9] = clopidogrel 75 mg maintenance dose, 6.4 μmol/L ADP
[10] = clopidogrel 75 mg, single subject
[11] = clopidogrel 75 mg, diabetes mellitus no (n = 19)
[12] = clopidogrel 75 mg, diabetes mellitus yes (n = 11)
[13] = clopidogrel 75 mg, proton-pump inhibitors no (n = 15)
[14] = clopidogrel 75 mg, proton-pump inhibitors yes (n = 13)
[15] = healthy volunteers, clopidogrel 75 mg, ref 10

Structure (SMILES): O=C(O)[C@H](c1ccccc1Cl)N1CCc2sccc2C1 [CLPM]
C max in plasma relative to that of the parent drug ([1]; patients, clopidogrel 75 and 300 mg): thousand-fold greater
C max (mean ± SD) [1, 5]: 2,516 ± 1,754 ng/mL
AUCt (mean ± SD) [1, 6]: 11,077 ± 7,768 ng·h/mL
AUC∞ (mean ± SD) [1, 6]: 12,383 ± 8,552 ng·h/mL
t max (mean ± SD) [1, 6]: 1.37 ± 0.74 h
C max (mean ± SD) [1, 7]: 8,464 ± 3,772 ng/mL
AUCt (mean ± SD) [1, 8]: 32,979 ± 12,321 ng·h/mL
AUC∞ (mean ± SD) [1, 8]: 37,249 ± 13,861 ng·h/mL
t max (mean ± SD) [1, 8]: 1.61 ± 1.21 h

Structure (SMILES): COC(=O)[C@H](c1ccccc1Cl)N1CCC(S)/C(=C\C(=O)O)C1 (some centres unmarked) [CTM]
C max ([2]; healthy control subjects, clopidogrel 600 mg): 14.5 ng/mL
Concentrations in plasma ([2]; method not distinguishing H3 and H4 isomers): > 20 ng/mL
C max ([2]; patients with a history of stent thrombosis, clopidogrel 600 mg): 3.2 ng/mL

Structure (SMILES): COC(=O)[C@H](c1ccccc1Cl)N1CCc2sccc2C1 [Clopidogrel, (+)-S clopidogrel bisulfate, reference compound]
AUC(0-inf) ([1]; plasma, 75 mg): 6.29 ± 4.11 ng·h/mL
AUC(0-t) ([1]; plasma, 75 mg): 5.07 ± 3.8 ng·h/mL
Vd/F ([1]; plasma, 75 mg): 39200 ± 33500 L
half-life ([1]; plasma, 75 mg): 103 ± 76.8 min
AUC(0-inf) ([1]; plasma, 300 mg): 21.8 ± 13.3 ng·h/mL
AUC(0-t) ([1]; plasma, 300 mg): 20.8 ± 13.3 ng·h/mL
Vd/F ([1]; plasma, 300 mg): 45500 ± 19200 L
half-life ([1]; plasma, 300 mg): 119 ± 26.4 min
CL/F (mean ± SD) ([1]; patients, oral clopidogrel 75 mg): 18.96 ± 15.89 ×10^3 L/h
C max (mean ± SD) [1, 5]: 2.04 ± 2.0 ng/mL
CL/F (mean ± SD) ([1]; patients, single oral clopidogrel 300 mg): 16.98 ± 10.41 ×10^3 L/h
C max (mean ± SD) [1, 7]: 4.51 ± 3.42 ng/mL
t max (mean ± SD) [1, 8]: 1.17 ± 0.76 h
Platelet aggregation, mean ± SD [3, 9]: 166 ± 146 AU·min
Platelet aggregation, median [3, 9]: 141 AU·min
Number of patients characterized as non-responders (AUC >468 AU·min) ([3]; clopidogrel 75 mg, 38 patients): two
Number of patients with low platelet aggregation (AUC <100 AU·min) ([3]; clopidogrel 75 mg, 38 patients): 14 patients
Platelet aggregation (AUC), one patient with high H4 concentrations ([3]; clopidogrel 75 mg, single patient later excluded from the correlation): 637 AU·min
Platelet aggregation, one subject with low H4 concentrations [3, 10]: 747 AU·min
Fraction of the absorbed drug transformed by carboxyl esterases into CLPM [4]: Up to 85%
C max ([2]; Argentinean subjects, clopidogrel 75 mg): 0.9 ng/mL
C max ([2]; Egyptian healthy volunteers, clopidogrel 75 mg): 4.4 ng/mL
C max ([2]; US healthy volunteers, fasted state, clopidogrel 75 mg): 1.5 ng/mL
C max ([2]; US healthy volunteers, fed state, clopidogrel 75 mg): 2.5 ng/mL

The next lines start with results.

AUCt (mean ± SD) [1, 11]: 6.71 ± 4.47 ng·h/mL
C max (mean ± SD) [1, 11]: 4.90 ± 4.02 ng/mL
AUCt (mean ± SD) [1, 12]: 7.88 ± 9.33 ng·h/mL
C max (mean ± SD) [1, 12]: 5.96 ± 7.69 ng/mL
AUCt (mean ± SD) [1, 13]: 7.03 ± 5.52 ng·h/mL
C max (mean ± SD) [1, 13]: 5.00 ± 4.93 ng/mL
AUCt (mean ± SD) [1, 14]: 7.76 ± 8.16 ng·h/mL
C max (mean ± SD) [1, 14]: 5.94 ± 6.63 ng/mL
Plasma concentration at 6 h after clopidogrel administration [1]: below the limit of quantification
C max (mean ± SD) [1, 5]: 5.29 ± 5.54 ng/mL
AUCt (mean ± SD) [1, 6]: 7.37 ± 6.71 ng·h/mL
AUC∞ (mean ± SD) [1, 6]: 7.96 ± 6.85 ng·h/mL
t max (mean ± SD) [1, 6]: 1.08 ± 0.62 h
t ½ (mean ± SD) [1, 6]: 46.8 ± 46.8 min
C max (mean ± SD) [1, 7]: 8.47 ± 1.69 ng/mL
AUCt (mean ± SD) [1, 8]: 11.24 ± 8.31 ng·h/mL
AUC∞ (mean ± SD) [1, 8]: 11.70 ± 8.33 ng·h/mL
t max (mean ± SD) [1, 8]: 0.83 ± 0.29 h
t ½ (mean ± SD) [1, 8]: 43.2 ± 10.8 min
Structure (SMILES): COC(=O)[C@H](c1ccccc1Cl)N1CC[C@H](S)/C(=C\C(=O)O)C1 [H3]
C max [2, 15]: 17.8 ng/mL

Exposure to H4 relative to exposure to the H3 isomer ([1]; after clopidogrel 300 mg (n = 3)): two times greater
AUCt (mean ± SD) [1, 11]: 10.46 ± 9.78 ng·h/mL
C max (mean ± SD) [1, 11]: 6.61 ± 6.30 ng/mL
AUCt (mean ± SD) [1, 12]: 11.69 ± 9.63 ng·h/mL
C max (mean ± SD) [1, 12]: 8.04 ± 6.55 ng/mL
AUCt (mean ± SD) [1, 13]: 9.69 ± 9.81 ng·h/mL
C max (mean ± SD) [1, 13]: 5.92 ± 4.53 ng/mL
AUCt (mean ± SD) [1, 14]: 13.10 ± 9.82 ng·h/mL
C max (mean ± SD) [1, 14]: 9.04 ± 8.07 ng/mL
C max, one patient with high platelet aggregation (637 AU·min) ([1]; clopidogrel 75 mg, single patient): 23.3 ng/mL
C max, one subject with high platelet aggregation (747 AU·min) [1, 10]: 2.5 ng/mL
Plasma concentration at 6 h after clopidogrel administration [1]: below the limit of quantification
C max (mean ± SD) [1, 5]: 7.13 ± 6.32 ng/mL
AUCt (mean ± SD) [1, 6]: 11.30 ± 9.58 ng·h/mL
AUC∞ (mean ± SD) [1, 6]: 11.97 ± 9.75 ng·h/mL
t max (mean ± SD) [1, 6]: 1.04 ± 0.53 h
t ½ (mean ± SD) [1, 6]: 54 ± 51.6 min
C max (mean ± SD) [1, 7]: 17.92 ± 20.38 ng/mL
AUCt (mean ± SD) [1, 8]: 25.04 ± 27.41 ng·h/mL
AUC∞ (mean ± SD) [1, 8]: 25.69 ± 27.54 ng·h/mL
t max (mean ± SD) [1, 8]: 0.83 ± 0.29 h
t ½ (mean ± SD) [1, 8]: 50.4 ± 12 min
Structure (SMILES): COC(=O)[C@H](c1ccccc1Cl)N1CCC(S)/C(=C\C(=O)O)C1 (some centres unmarked) [H4]
C max [2, 15]: 16.4 ng/mL
C max ([2]; healthy volunteers, clopidogrel 75 mg, ref 32): 11 ng/mL

Reference: paper PMC3899497 (Clinical Pharmacokinetics, 2013)
